{"source": "ChEMBL document CHEMBL2021801", "about": "“Thienopyridine ureas as dual inhibitors of the VEGF and Aurora kinase families” (Bioorg Med Chem Lett, 2012)", "key": {"[1]": {"test": "Oral bioavailability in CD1 (ICR) mouse at 10 mg/kg", "type": "ADME, organism-based", "settings": "in vivo"}, "[2]": {"test": "Volume of distribution in CD1 (ICR) mouse at 3 mg/kg, iv", "type": "ADME, organism-based", "set-up": "dose 3 mg/kg, route intravenous", "settings": "in vivo"}, "Aurora kinase B [3]": {"biological_target": "T1, Aurora kinase B (Homo sapiens, UniProt Q96GD4)", "T1 sequence (Q96GD4 whole entry)": "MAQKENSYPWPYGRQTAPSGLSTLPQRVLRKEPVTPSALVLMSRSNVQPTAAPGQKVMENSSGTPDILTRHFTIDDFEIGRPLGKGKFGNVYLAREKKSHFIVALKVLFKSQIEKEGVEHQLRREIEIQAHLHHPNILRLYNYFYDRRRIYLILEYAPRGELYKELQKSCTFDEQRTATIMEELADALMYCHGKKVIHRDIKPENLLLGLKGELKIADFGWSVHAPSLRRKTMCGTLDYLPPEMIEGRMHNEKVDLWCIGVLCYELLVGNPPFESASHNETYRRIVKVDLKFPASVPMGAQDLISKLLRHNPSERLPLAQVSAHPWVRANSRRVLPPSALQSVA", "settings": "NCI-H1229"}, "HT-1080": {"system": "HT-1080", "test": "Antitumor activity against human HT1080 cells xenografted in mouse assessed as tumor growth inhibition at 10 mg/kg, po qd", "type": "functional", "settings": "read-out: GI"}, "[4]": {"test": "AUC in CD1 (ICR) mouse at 10 mg/kg, po", "type": "ADME, organism-based", "set-up": "dose 10 mg/kg, route oral", "settings": "plasma"}, "[5]": {"test": "Half life in CD1 (ICR) mouse at 3 mg/kg, iv", "type": "ADME, organism-based", "set-up": "dose 3 mg/kg, route intravenous", "settings": "in vivo"}, "Mus musculus [6]": {"system": "Mus musculus", "test": "In vivo inhibition of KDR in po dosed mouse assessed as estradiol-induced uterine edema", "type": "functional"}, "[7]": {"test": "Clearance in CD1 (ICR) mouse at 3 mg/kg, iv", "type": "ADME, organism-based", "set-up": "dose 3 mg/kg, route intravenous", "settings": "in vivo"}, "Aurora kinase B [8]": {"biological_target": "T1, Aurora kinase B", "test": "Inhibition of Aurora B using 1 mM ATP by HTRF assay"}, "[9]": {"biological_target": "T2, Vascular endothelial growth factor receptor 2 (Homo sapiens, UniProt P35968)", "T2 sequence (P35968 whole entry)": "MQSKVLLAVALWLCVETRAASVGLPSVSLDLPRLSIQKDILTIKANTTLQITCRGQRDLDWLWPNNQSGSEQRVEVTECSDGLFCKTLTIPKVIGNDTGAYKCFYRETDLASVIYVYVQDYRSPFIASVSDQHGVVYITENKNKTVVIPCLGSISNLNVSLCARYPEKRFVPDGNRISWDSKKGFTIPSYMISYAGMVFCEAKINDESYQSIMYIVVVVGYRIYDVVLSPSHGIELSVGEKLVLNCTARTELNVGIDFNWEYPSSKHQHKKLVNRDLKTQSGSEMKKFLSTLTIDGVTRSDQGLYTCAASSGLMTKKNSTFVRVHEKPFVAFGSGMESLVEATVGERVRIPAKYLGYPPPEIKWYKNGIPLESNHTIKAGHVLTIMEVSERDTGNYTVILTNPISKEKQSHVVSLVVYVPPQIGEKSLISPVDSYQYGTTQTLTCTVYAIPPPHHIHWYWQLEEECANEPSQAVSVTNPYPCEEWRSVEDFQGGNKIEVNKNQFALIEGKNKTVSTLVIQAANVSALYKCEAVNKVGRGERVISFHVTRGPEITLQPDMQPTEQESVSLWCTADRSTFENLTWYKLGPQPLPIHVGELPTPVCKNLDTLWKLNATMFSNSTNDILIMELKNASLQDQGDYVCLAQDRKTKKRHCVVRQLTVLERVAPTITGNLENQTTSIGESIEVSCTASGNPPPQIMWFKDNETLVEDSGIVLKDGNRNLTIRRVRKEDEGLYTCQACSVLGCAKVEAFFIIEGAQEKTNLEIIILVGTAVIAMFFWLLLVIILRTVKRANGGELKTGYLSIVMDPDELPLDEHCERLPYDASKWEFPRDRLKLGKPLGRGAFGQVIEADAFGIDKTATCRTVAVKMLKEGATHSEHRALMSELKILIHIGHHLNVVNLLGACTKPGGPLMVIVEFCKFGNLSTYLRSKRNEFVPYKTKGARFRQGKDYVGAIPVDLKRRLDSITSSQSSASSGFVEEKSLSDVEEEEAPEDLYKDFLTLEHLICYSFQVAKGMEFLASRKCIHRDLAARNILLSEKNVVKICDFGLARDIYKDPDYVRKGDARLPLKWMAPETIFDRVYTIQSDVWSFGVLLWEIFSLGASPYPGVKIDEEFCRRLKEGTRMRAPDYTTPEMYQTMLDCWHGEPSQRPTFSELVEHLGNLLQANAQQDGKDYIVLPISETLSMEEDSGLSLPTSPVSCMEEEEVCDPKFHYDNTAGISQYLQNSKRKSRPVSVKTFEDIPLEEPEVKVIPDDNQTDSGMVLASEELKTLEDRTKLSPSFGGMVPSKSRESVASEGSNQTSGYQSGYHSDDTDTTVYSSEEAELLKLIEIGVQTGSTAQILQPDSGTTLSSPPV", "test": "Inhibition of KDR using 1 mM ATP by HTRF assay"}, "[10]": {"biological_target": "T2, Vascular endothelial growth factor receptor 2", "test": "Inhibition of human KDR phosphorylation expressed in mouse NIH3T3 cells", "type": "cell-based"}, "Cytochrome P450 3A4 [11]": {"biological_target": "T3, Cytochrome P450 3A4 (Homo sapiens, UniProt P08684)", "T3 sequence (P08684 whole entry)": "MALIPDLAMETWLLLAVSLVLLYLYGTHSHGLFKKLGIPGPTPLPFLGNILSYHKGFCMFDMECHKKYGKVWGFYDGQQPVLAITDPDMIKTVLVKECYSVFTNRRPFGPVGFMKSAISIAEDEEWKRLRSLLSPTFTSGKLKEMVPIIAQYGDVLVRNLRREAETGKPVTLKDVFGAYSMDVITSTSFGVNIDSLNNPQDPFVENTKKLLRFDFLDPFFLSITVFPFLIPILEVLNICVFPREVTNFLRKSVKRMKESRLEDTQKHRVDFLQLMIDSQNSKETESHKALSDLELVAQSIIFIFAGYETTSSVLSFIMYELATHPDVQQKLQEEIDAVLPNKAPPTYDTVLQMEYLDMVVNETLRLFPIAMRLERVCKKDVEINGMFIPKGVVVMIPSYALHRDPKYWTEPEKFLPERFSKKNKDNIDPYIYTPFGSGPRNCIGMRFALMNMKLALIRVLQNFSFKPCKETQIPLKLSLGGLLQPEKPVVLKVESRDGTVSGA", "test": "Inhibition of CYP3A4 preincubated for 15 mins", "type": "ADME"}, "Cytochrome P450 3A4 [12]": {"biological_target": "T3, Cytochrome P450 3A4", "test": "Inhibition of CYP3A4", "type": "ADME"}, "Mus musculus [13]": {"system": "Mus musculus", "test": "In vivo inhibition of KDR in mouse assessed as estradiol-induced uterine edema up to 30 mg/kg, po", "type": "functional, organism-based", "set-up": "dose 30 mg/kg", "in_short": "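Estradiol-induced uterine edema model in mice, a readout of acute in vivo KDR activity. Compound is given orally and ED50 is reported in mg/kg po. Procedure follows the cited reference.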"}, "Cytochrome P450 3A4 [14]": {"biological_target": "T3, Cytochrome P450 3A4", "test": "Inhibition of CYP3A4 up to 10 uM", "type": "ADME"}}, "note": "Calls of active or inactive are those of the source. No cut-off for these calls is given here.", "data": [{"smiles": "Cc1cccc(NC(=O)Nc2ccc(-c3csc4c(-c5cnn(C)c5)cnc(N)c34)cc2)c1", "values": [{"measurement": "bioavailability", "setting": "[1]", "result": 59, "unit": "%"}, {"measurement": "Vd", "setting": "[2]", "result": 2.3, "unit": "L/kg"}, {"measurement": "EC15", "setting": "Aurora kinase B [3]", "result": 55, "unit": "nM"}, {"measurement": "inhibition in vivo at 10 mg/kg", "setting": "HT-1080", "result": "> 70", "unit": "%"}, {"measurement": "AUC", "setting": "[4]", "result": 5640, "unit": "ng·h/mL"}, {"measurement": "half-life", "setting": "[5]", "result": 1.5, "unit": "h"}, {"measurement": "ED50", "setting": "Mus musculus [6]", "result": 1, "unit": "mg/kg"}, {"measurement": "clearance", "setting": "[7]", "result": 18.3, "unit": "mL/min/kg"}]}, {"smiles": "Cn1cc(-c2cnc(N)c3c(-c4ccc(NC(=O)Nc5cccc(Cl)c5)cc4)csc23)cn1", "values": [{"measurement": "EC15", "setting": "Aurora kinase B [3]", "result": 18, "unit": "nM"}, {"measurement": "IC50", "setting": "Aurora kinase B [8]", "result": 70, "unit": "nM"}, {"measurement": "ED50", "setting": "Mus musculus [6]", "result": 2, "unit": "mg/kg"}, {"measurement": "IC50", "setting": "[9]", "result": 7, "unit": "nM"}]}, {"smiles": "Cn1cc(-c2cnc(N)c3c(-c4ccc(NC(=O)Nc5ccccc5)cc4)csc23)cn1", "values": [{"measurement": "EC15", "setting": "Aurora kinase B [3]", "result": 9, "unit": "nM"}, {"measurement": "IC50", "setting": "Aurora kinase B [8]", "result": 6, "unit": "nM"}, {"measurement": "ED50", "setting": "Mus musculus [6]", "result": 0.3, "unit": "mg/kg"}, {"measurement": "IC50", "setting": "[9]", "result": 3, "unit": "nM"}]}, {"smiles": "Cc1cccc(NC(=O)Nc2ccc(-c3csc4c(-c5cc[nH]n5)cnc(N)c34)cc2)c1", "values": [{"measurement": "EC15", "setting": "Aurora kinase B [3]", "result": 161, "unit": "nM"}, {"measurement": "IC50", "setting": "Aurora kinase B [8]", "result": 66, "unit": "nM"}, {"measurement": "IC50", "setting": "[10]", "result": 3, "unit": "nM"}, {"measurement": "IC50", "setting": "[9]", "result": 6, "unit": "nM"}]}, {"smiles": "CN1CCC(n2cc(-c3cnc(N)c4c(-c5ccc(NC(=O)Nc6cccc(F)c6)cc5)csc34)cn2)C1=O", "note": "(stereo not drawn)", "values": [{"measurement": "EC15", "setting": "Aurora kinase B [3]", "result": 1, "unit": "nM"}, {"measurement": "IC50", "setting": "Aurora kinase B [8]", "result": 5, "unit": "nM"}, {"measurement": "ED50", "setting": "Mus musculus [6]", "result": 0.4, "unit": "mg/kg"}, {"measurement": "IC50", "setting": "[9]", "result": 6, "unit": "nM"}]}, {"smiles": "Cn1cc(-c2cnc(N)c3c(-c4ccc(NC(=O)Nc5cccc(F)c5)cc4)csc23)cn1", "values": [{"measurement": "bioavailability", "setting": "[1]", "result": 78, "unit": "%"}, {"measurement": "Vd", "setting": "[2]", "result": 0.9, "unit": "L/kg"}, {"measurement": "IC50", "setting": "Cytochrome P450 3A4 [11]", "result": 2700, "unit": "nM"}, {"measurement": "EC15", "setting": "Aurora kinase B [3]", "result": 6, "unit": "nM"}, {"measurement": "inhibition in vivo at 10 mg/kg", "setting": "HT-1080", "result": "> 70", "unit": "%"}, {"measurement": "AUC", "setting": "[4]", "result": 44000, "unit": "ng·h/mL"}, {"measurement": "IC50", "setting": "Aurora kinase B [8]", "result": 9, "unit": "nM"}, {"measurement": "half-life", "setting": "[5]", "result": 3.6, "unit": "h"}, {"measurement": "IC50", "setting": "Cytochrome P450 3A4 [12]", "result": 7900, "unit": "nM"}, {"measurement": "ED50", "setting": "Mus musculus [6]", "result": 0.3, "unit": "mg/kg"}, {"measurement": "clearance", "setting": "[7]", "result": 3.33, "unit": "mL/min/kg"}]}, {"smiles": "COc1ccccc1NC(=O)Nc1ccc(-c2csc3c(-c4cnn(C)c4)cnc(N)c23)cc1", "values": [{"measurement": "EC15", "setting": "Aurora kinase B [3]", "result": "> 100", "unit": "nM"}, {"measurement": "IC50", "setting": "Aurora kinase B [8]", "result": 52, "unit": "nM"}, {"measurement": "ED50", "setting": "Mus musculus [6]", "result": 8, "unit": "mg/kg"}, {"measurement": "IC50", "setting": "[9]", "result": 6, "unit": "nM"}]}, {"smiles": "CNC(=O)/C=C/c1cnc(N)c2c(-c3ccc(NC(=O)Nc4cccc(C)c4)cc3)csc12", "values": [{"measurement": "EC15", "setting": "Aurora kinase B [3]", "result": 87, "unit": "nM"}, {"measurement": "IC50", "setting": "Aurora kinase B [8]", "result": 80, "unit": "nM"}, {"measurement": "IC50", "setting": "[10]", "result": 22, "unit": "nM"}, {"measurement": "IC50", "setting": "[9]", "result": 6, "unit": "nM"}]}, {"smiles": "Cc1cccc(NC(=O)Nc2ccc(-c3csc4ccnc(N)c34)cc2)c1", "values": [{"measurement": "Activity", "setting": "Mus musculus [13]", "result": "inactive"}, {"measurement": "bioavailability", "setting": "[1]", "result": 18, "unit": "%"}, {"measurement": "Vd", "setting": "[2]", "result": 1.7, "unit": "L/kg"}, {"measurement": "EC15", "setting": "Aurora kinase B [3]", "result": 4140, "unit": "nM"}, {"measurement": "AUC", "setting": "[4]", "result": 450, "unit": "ng·h/mL"}, {"measurement": "half-life", "setting": "[5]", "result": 0.3, "unit": "h"}, {"measurement": "clearance", "setting": "[7]", "result": 66.7, "unit": "mL/min/kg"}]}, {"smiles": "Cc1cccc(NC(=O)Nc2ccc(-c3csc4c(-c5ccccc5)cnc(N)c34)cc2)c1", "values": [{"measurement": "IC50", "setting": "Aurora kinase B [8]", "result": 3280, "unit": "nM"}]}, {"smiles": "Cc1cccc(NC(=O)Nc2ccc(-c3csc4c(-c5ccoc5)cnc(N)c34)cc2)c1", "values": [{"measurement": "EC15", "setting": "Aurora kinase B [3]", "result": "> 300", "unit": "nM"}, {"measurement": "IC50", "setting": "Aurora kinase B [8]", "result": 100, "unit": "nM"}, {"measurement": "IC50", "setting": "[10]", "result": 14, "unit": "nM"}, {"measurement": "IC50", "setting": "[9]", "result": 8, "unit": "nM"}]}, {"smiles": "Cn1cc(-c2cnc(N)c3c(-c4ccc(NC(=O)Nc5ccc(OC(F)(F)F)cc5)cc4)csc23)cn1", "values": [{"measurement": "EC15", "setting": "Aurora kinase B [3]", "result": 12, "unit": "nM"}, {"measurement": "IC50", "setting": "Aurora kinase B [8]", "result": 17, "unit": "nM"}, {"measurement": "ED50", "setting": "Mus musculus [6]", "result": 2.6, "unit": "mg/kg"}, {"measurement": "IC50", "setting": "[9]", "result": 3, "unit": "nM"}]}, {"smiles": "Cc1ccc(NC(=O)Nc2ccc(-c3csc4c(-c5cnn(C)c5)cnc(N)c34)cc2)cc1", "values": [{"measurement": "EC15", "setting": "Aurora kinase B [3]", "result": 64, "unit": "nM"}, {"measurement": "IC50", "setting": "Aurora kinase B [8]", "result": 50, "unit": "nM"}, {"measurement": "ED50", "setting": "Mus musculus [6]", "result": 1, "unit": "mg/kg"}]}, {"smiles": "CC(C)CCn1cc(-c2cnc(N)c3c(-c4ccc(NC(=O)Nc5cccc(F)c5)cc4)csc23)cn1", "values": [{"measurement": "IC50", "setting": "Aurora kinase B [8]", "result": 529, "unit": "nM"}, {"measurement": "IC50", "setting": "[9]", "result": 25, "unit": "nM"}]}, {"smiles": "CCCn1cc(-c2cnc(N)c3c(-c4ccc(NC(=O)Nc5cccc(F)c5)cc4)csc23)cn1", "values": [{"measurement": "inhibition (INH)", "setting": "Cytochrome P450 3A4 [14]", "result": "< 20", "unit": "%"}, {"measurement": "bioavailability", "setting": "[1]", "result": 52, "unit": "%"}, {"measurement": "Vd", "setting": "[2]", "result": 1.2, "unit": "L/kg"}, {"measurement": "EC15", "setting": "Aurora kinase B [3]", "result": 4, "unit": "nM"}, {"measurement": "inhibition in vivo at 10 mg/kg", "setting": "HT-1080", "result": "> 70", "unit": "%"}, {"measurement": "AUC", "setting": "[4]", "result": 5260, "unit": "ng·h/mL"}, {"measurement": "IC50", "setting": "Aurora kinase B [8]", "result": 31, "unit": "nM"}, {"measurement": "half-life", "setting": "[5]", "result": 0.8, "unit": "h"}, {"measurement": "ED50", "setting": "Mus musculus [6]", "result": 1.5, "unit": "mg/kg"}, {"measurement": "clearance", "setting": "[7]", "result": 16.7, "unit": "mL/min/kg"}]}, {"smiles": "Cn1cc(-c2cnc(N)c3c(-c4ccc(NC(=O)Nc5ccccc5F)cc4)csc23)cn1", "values": [{"measurement": "EC15", "setting": "Aurora kinase B [3]", "result": "< 30", "unit": "nM"}, {"measurement": "IC50", "setting": "Aurora kinase B [8]", "result": 18, "unit": "nM"}, {"measurement": "ED50", "setting": "Mus musculus [6]", "result": 1.1, "unit": "mg/kg"}, {"measurement": "IC50", "setting": "[9]", "result": 3, "unit": "nM"}]}]}
